Experimental data from different studies.
Compare with care: the assays were run in different laboratories.
Target: Serine/threonine-protein kinase TNNI3K (TNNI3K, Homo sapiens, UniProt Q59H18)
One construct used (Q59H18 1-835): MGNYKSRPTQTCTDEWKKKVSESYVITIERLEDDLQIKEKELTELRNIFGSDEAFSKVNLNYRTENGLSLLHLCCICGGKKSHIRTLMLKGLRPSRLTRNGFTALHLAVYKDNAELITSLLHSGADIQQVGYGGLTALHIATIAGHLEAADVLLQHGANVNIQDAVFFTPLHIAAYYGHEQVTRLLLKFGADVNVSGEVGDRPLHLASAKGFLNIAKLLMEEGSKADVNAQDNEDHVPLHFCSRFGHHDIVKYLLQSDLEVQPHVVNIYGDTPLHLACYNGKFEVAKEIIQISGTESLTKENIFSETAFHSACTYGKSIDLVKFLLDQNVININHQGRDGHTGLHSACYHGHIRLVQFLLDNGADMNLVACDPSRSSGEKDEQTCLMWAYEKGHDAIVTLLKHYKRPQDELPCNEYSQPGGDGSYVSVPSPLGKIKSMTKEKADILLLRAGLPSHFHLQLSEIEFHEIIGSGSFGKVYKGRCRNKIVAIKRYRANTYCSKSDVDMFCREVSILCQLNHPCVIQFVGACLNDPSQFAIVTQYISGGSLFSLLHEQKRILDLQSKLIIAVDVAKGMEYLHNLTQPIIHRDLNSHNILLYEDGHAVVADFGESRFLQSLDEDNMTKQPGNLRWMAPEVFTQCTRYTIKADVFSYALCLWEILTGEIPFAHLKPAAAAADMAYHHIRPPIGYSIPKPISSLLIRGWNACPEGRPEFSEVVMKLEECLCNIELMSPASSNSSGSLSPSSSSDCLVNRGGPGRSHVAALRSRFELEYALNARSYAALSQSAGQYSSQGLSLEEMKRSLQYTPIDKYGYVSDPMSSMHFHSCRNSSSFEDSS

SMILES | observed | method | concentration | remaining binding [%]
c1cncc(-c2cccc(Nc3nccc(NC4CCCCC4)n3)c2)c1 | binding | competition with immobilised ligand | 10 µM | 95
O=C(NCCCN1CCOCC1)c1ccc(Nc2nccc(-c3cc4ccccc4s3)n2)cc1 | binding | competition with immobilised ligand | 1 µM | 70
COc1ccc2c(O[C@@H]3C[C@H]4C(=O)N[C@]5(C(=O)O)CC5/C=C\CCCCC[C@H](NC(=O)OC5CCCC5)C(=O)N4C3)cc(-c3csc(NC(=O)C(C)C)n3)nc2c1C (stereo partly shown) | cell-free assay | competition with immobilised ligand | 1 µM | 100
Cc1cnn2ncc(-c3ccnc(N(C)C)n3)c2c1 | binding |  | 1 µM | 100
CS(=O)(=O)N1CCCC(NC(=O)[C@H](CCC2CCCCC2)NC(=O)c2ccc(CNc3ncnc4c3nnn4-c3ccccc3)cc2)C1 (stereo partly shown) | cell-free assay | competition with immobilised ligand | 0.1 µM | 63
N[C@@H]1CCN(c2nccc(-c3cnn4ncccc34)n2)C1 | binding |  | 1 µM | 94
COc1ncc2cc3ccccc3nc2c1C#N | cell-free assay | competition with immobilised ligand | 5 µM | 100
CCCCN(CCCC)C(=O)CN1C[C@H](c2cc(OC)c3c(c2)OCO3)[C@@H](C(=O)O)[C@@H]1CC(C)(C)CCC | cell-free assay | competition with immobilised ligand | 1 µM | 100
COc1cnc(Nc2cccc(S(N)(=O)=O)c2)nc1N1CCN(c2ccccc2)C(=O)C1 | binding | competition with immobilised ligand | 1 µM | 86
Cn1nc(C(F)(F)F)cc1-c1cnc(N2CCc3cc(S(=O)(=O)Nc4c(F)cc(Cl)cc4F)cc(N4CCCC4=O)c32)nc1 | cell-free assay | competition with immobilised ligand | 1 µM | 65
O=C(c1ccc(Nc2nccc(-c3cc4ccccc4s3)n2)cc1)N1CCC(N2CCCC2)CC1 | binding | competition with immobilised ligand | 1 µM | 71
CN(C)c1ncc(F)c(-c2cnn3ncccc23)n1 | binding |  | 1 µM | 100
O=C(NCC1CCOCC1)c1n[nH]cc1NC(=O)c1c(F)cccc1F | binding | competition with immobilised ligand | 1 µM | 100
F[C@@H]1CCN(c2nccc(-c3cnn4ncccc34)n2)C1 | binding |  | 1 µM | 100
Cc1nc(C2CCN(C(=O)c3ccc(OC(F)(F)F)cc3N)CC2)c2ncc(N3CCN(C)CC3)cc2n1 | cell-free assay | competition with immobilised ligand | 1 µM | 100
C[C@@H]1CCN(c2nccc(-c3cnn4ncccc34)n2)C1 | binding |  | 1 µM | 100
Nc1cnc(N2CCc3cc(S(=O)(=O)Nc4c(F)cc(Cl)cc4F)cc(N4CCCC4=O)c32)nc1 | binding | competition with immobilised ligand | 1 µM | 49
CN(CCCC(F)(F)F)c1nccc(-c2cnn3ncccc23)n1 | binding |  | 1 µM | 100
CCN1CCN(Cc2ccc(C(=O)Nc3ccc(C)c(Oc4ccc5c(c4)CC(=O)N5)c3)cc2C(F)(F)F)CC1 | binding | competition with immobilised ligand | 1 µM | 88
Cc1cnc(Nc2ccc(C(=O)N3CCC(N4CCCC4)CC3)cc2)nc1-c1cc2ccccc2s1 | binding | competition with immobilised ligand | 1 µM | 31
CN(C)c1nccc(-c2cnn3ncccc23)n1 | binding |  | 1 µM | 100
CS(=O)(=O)c1cc(C2(NC(=O)c3cncc4c3cnn4-c3ccc(F)cc3)CC2)ccn1 | cell-free assay | competition with immobilised ligand | 1 µM | 64
